According to PubChem BioAssay:
The source made the active and inactive calls.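 How the source made its calls, unless noted: active means GFP response above 150% of the DMSO level; inconclusive means fewer than 70 events counted for a yeast strain; inactive means the rest.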

Key:
[1] = RPL19A-GFP modulators, yeast TOR pathway, confirmation, cell-based, S. cerevisiae, flow cytometry, cherry picks, mother/daughter gates (AID 2270;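 active means GFP response below 50% of the DMSO control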); settings: S. cerevisiae RPL19A-GFP strain, 3 h, at 10 µM, stronger effect = lower value, 100 = same GFP as DMSO wells
[2] = LAP4-GFP expression modulators in yeast, confirmation, cell-based, cherry picks, flow cytometry, mother/daughter gates (AID 2271;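 active means GFP response above 150% of the DMSO control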;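 further: ratio of sample to DMSO plate mean so 100% equals DMSO level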); settings: S. cerevisiae LAP4-GFP strain, 3 h, at 10 µM, stronger effect = higher value, 100 means same as DMSO control
Outline: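 System: GFP-fusion yeast strain | Input: Yeast cells seeded at OD600 of 0.2 | Technique: HT flow cytometry, GFP fluorescence channel | Read-out: % GFP response vs DMSO | Dosing: Single test-compound dose, 10 µM final | Controls: Positive rapamycin (400 ng/mL), negative DMSO | Times: 3 h treatment at 30 °C with rotation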

[3] = modulators of MEP2-GFP levels in yeast, confirmation, S. cerevisiae, flow cytometry GFP, cherry picks (AID 2272;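 active means GFP response above 150% of the DMSO control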;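 further: ratio of well signal to plate DMSO mean so 100% equals DMSO level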); settings: S. cerevisiae MEP2-GFP strain, 3 h, at 10 µM, stronger effect = higher value
[4] = AGP1-GFP expression modulators, hit retest, confirmation, cell-based, flow cytometry, S. cerevisiae, cherry picks (AID 2273);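 further: median GFP channel fluorescence over the whole cell population gate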; settings: S. cerevisiae AGP1-GFP strain, 3 h, at 10 µM
[5] = modulators of CIT2-GFP expression in yeast, confirmation, S. cerevisiae, GFP fusion, cherry picks, mother/daughter gates (AID 2274); settings: S. cerevisiae CIT2-GFP strain, flow cytometry, 3 h, at 10 µM, stronger effect = higher value
[6] = measured here: daughter cell gate
[7] = measured here: mother cell gate
[8] = measured here: daughter cell gate response
[9] = measured here: mother cell gate response

Row | SMILES | GFP response vs DMSO [1] | GFP response vs DMSO [1, 6] | GFP response vs DMSO [1, 7] | GFP response relative to DMSO [2] | GFP response relative to DMSO [2, 8] | GFP response relative to DMSO [2, 9] | GFP response vs DMSO [3] | GFP response, % of DMSO [4] | GFP response, % of DMSO [5] | GFP response, % of DMSO [5, 6] | GFP response, % of DMSO [5, 7]
1 | O=C(NCc1ccccn1)c1cc(-c2ccc(Cl)cc2)oc1C(F)(F)F | 99.5% (inactive) | 98.4% | 99.8% | 103% (inactive) | 106% | 102% | 100% (inactive) | 99.4% (inactive) | 102% (inactive) | 98.1% | 101%
2 | COc1ccc(COC(=O)c2n[nH]c3ccccc23)cc1F | 98.4% (inactive) | 96.7% | 98.2% | 97.4% (inactive) | 98.7% | 99.3% | 102% (inactive) | 95% (inactive) | 106% (inactive) | 108% | 104%
3 | O=S(=O)(/N=C(\Sc1ccc(Cl)cc1)c1ccccc1)c1ccccc1 | 93.1% (inactive) | 94.4% | 90.2% | 182% (active) | 145% | 178% | 99.3% (inactive) | 101% (inactive) | 90.3% (inactive) | 92.3% | 83.7%
4 | COc1ccc(S(=O)(=O)NCC(=O)N(CC(=O)NCc2ccco2)Cc2ccc(F)cc2)cc1 | 100% (inactive) | 98.8% | 101% | 99.5% (inactive) | 99.1% | 100% | 99% (inactive) | 103% (inactive) | 103% (inactive) | 105% | 101%
5 | CCCS(=O)(=O)N1CCC(C(=O)c2cccc(C(F)(F)F)c2)CC1 | 98.8% (inactive) | 97% | 98.2% | 101% (inactive) | 98.7% | 102% | 100% (inactive) | 97.8% (inactive) | 91.3% (inactive) | 93.2% | 89.1%
6 | Cc1ccc(NC(=O)COc2ccc(Br)cc2C)cc1 | 99.5% (inactive) | 97.3% | 100% | 107% (inactive) | 102% | 104% | 104% (inactive) | 96.7% (inactive) | 97.8% (inactive) | 98.3% | 95.6%
7 | O=C1C=CC(=O)N1c1ccc(O)cc1 | 96.6% (inactive) | 96.9% | 85.9% | 196% (active) | 192% | 192% | 100% (inactive) | 90% (inactive) | 96.9% (inactive) | 116% | 84.3%
8 | CCN(C(=O)c1ccccc1Cl)c1ccccc1 | 98.5% (inactive) | 99% | 98% | 107% (inactive) | 104% | 110% | 99.3% (inactive) | 98.8% (inactive) | 100% (inactive) | 101% | 100%
9 | COc1ccc(S(=O)(=O)N2CCC(O)(c3ccc(Cl)cc3)CC2)cc1 | 101% (inactive) | 99.6% | 101% | 97.9% (inactive) | 97.6% | 97.2% | 105% (inactive) | 91.9% (inactive) | 107% (inactive) | 106% | 104%
10 | Cc1cc(NC(=O)c2cc3ccccc3o2)ccc1NC(=O)c1ccccc1 | 98.4% (inactive) | 97.4% | 99.8% | 95.4% (inactive) | 94.4% | 96.1% | 102% (inactive) | 95.4% (inactive) | 101% (inactive) | 101% | 99.7%
11 | O=C(CSc1ccc(-c2ccccn2)nn1)N1CCCCC1 | 99.9% (inactive) | 100% | 99% | 101% (inactive) | 101% | 101% | 99.5% (inactive) | 103% (inactive) | 99.3% (inactive) | 100% | 96.8%
12 | Cc1ccccc1NC(=O)CC1SC(=O)N(c2ccccc2)C1=O (configuration not stated) | 94.9% (inactive) | 97.3% | 91% | 131% (inactive) | 127% | 133% | 112% (inactive) | 104% (inactive) | 104% (inactive) | 108% | 94.9%
13 | CCCN1CCc2c(sc(NC(=S)NC(=O)c3ccccc3)c2C#N)C1 | 100% (inactive) | 99.6% | 97.8% | 116% (inactive) | 107% | 120% | 187% (active) | 102% (inactive) | 106% (inactive) | 99.2% | 108%
14 | O=C(c1ccc2c(c1)OCO2)N1CCN(c2ccc(F)cc2)CC1 | 103% (inactive) | 101% | 102% | 90.2% (inactive) | 89.5% | 91.1% | 102% (inactive) | 98.5% (inactive) | 99.1% (inactive) | 96.5% | 99.8%
15 | O=C(OCC(=O)N1CCN(C(=O)c2ccco2)CC1)c1cc(-c2ccc(F)cc2)nc2ccccc12 | 78.9% (inactive) | 74.3% | 74.5% | 133% (inactive) | 107% | 138% | 125% (inactive) | 138% (inactive) | 135% (inactive) | 114% | 136%
16 | C/C(=N\NC(=O)c1cccc(Cl)c1)c1cccc(NC(=O)C(C)C)c1 | 96.2% (inactive) | 98.1% | 95.6% | 92.9% (inactive) | 94.4% | 92.3% | 103% (inactive) | 99.8% (inactive) | 100% (inactive) | 99.3% | 103%
17 | COc1ccc(-c2nn(-c3ccccc3)cc2C(=O)N/N=C/c2ccc([N+](=O)[O-])o2)cc1 | 103% (inactive) | 103% | 103% | 84.2% (inactive) | 92.5% | 92.1% | 100% (inactive) | 96.7% (inactive) | 113% (inactive) | 110% | 115%
18 | CCOc1cc(/C=N/Nc2nc(C)cc(=O)[nH]2)ccc1O | 102% (inactive) | 102% | 100% | 89% (inactive) | 87.9% | 90.1% | 104% (inactive) | 100% (inactive) | 106% (inactive) | 106% | 103%
19 | COc1cccc(N=Nc2ccc3cccnc3c2O)c1 | 99.8% (inactive) | 97.6% | 101% | 147% (inactive) | 140% | 146% | 120% (inactive) | 93.2% (inactive) | 98.8% (inactive) | 103% | 96.8%
20 | CC(C)Nc1nc(-c2ccccc2)nnc1-c1ccccc1 | 98.5% (inactive) | 98.4% | 97.7% | 107% (inactive) | 102% | 109% | 106% (inactive) | 96.1% (inactive) | 98.6% (inactive) | 97.6% | 98.2%
21 | COc1ccc(OC)c(S(=O)(=O)N2Cc3ccccc3CC2C(=O)O)c1 (configuration not stated) | 100% (inactive) | 101% | 99.4% | 104% (inactive) | 101% | 106% | 106% (inactive) | 102% (inactive) | 101% (inactive) | 103% | 103%
22 | O=C(Cn1c(=O)oc2cc(S(=O)(=O)N3CCCC3)ccc21)Nc1ccccc1Br | 93.7% (inactive) | 92.6% | 94.3% | 97.9% (inactive) | 97.6% | 96.1% | 102% (inactive) | 99.9% (inactive) | 101% (inactive) | 103% | 102%
23 | O=C(OCc1cccc([N+](=O)[O-])c1)c1cnccn1 | 98.5% (inactive) | 99.5% | 97.1% | 102% (inactive) | 97.5% | 105% | 103% (inactive) | 97% (inactive) | 98.6% (inactive) | 101% | 96%
24 | COc1ccc(C2=CC(=O)N(Nc3ccccc3)C2=O)cc1 | 102% (inactive) | 101% | 95.8% | 178% (active) | 170% | 172% | 107% (inactive) | 105% (inactive) | 99.1% (inactive) | 108% | 90.2%
25 | Cc1cc(N)ccc1NC(=O)c1ccccc1 | 101% (inactive) | 99.6% | 102% | 98.2% (inactive) | 99.1% | 98.4% | 105% (inactive) | 103% (inactive) | 100% (inactive) | 101% | 101%
26 | COc1ccc(OC)c(/C=C/C(=O)c2ccc(Cl)cc2)c1 | 92.2% (inactive) | 91.9% | 92% | 104% (inactive) | 97.6% | 105% | 96.2% (inactive) | 98.5% (inactive) | 101% (inactive) | 101% | 101%
27 | CC(=O)Nc1c(-c2ccc(F)cc2)nc2ccccn12 | 97.6% (inactive) | 99% | 95.8% | 106% (inactive) | 110% | 108% | 116% (inactive) | 106% (inactive) | 110% (inactive) | 114% | 108%
